HUVEC prolif 384: inhibitors of HUVEC proliferation, primary screen, cell-based, 384-well | CellTiter-Glo luminescence, 72 h; active compounds read low | viability, % at 10 µM (by protocol) | actives 1.1% (n = 86,000) | AID 648, 2007;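 active means viability at or below 30%; inactive means viability above 30%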;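 further: 100% = median luminescence of DMSO-only cell control wells on each plate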
H69AR inhibit: proliferation blockers of H69AR lung cancer cells, primary screen, cell-based, human, 86K library; AID 598, 2007; actives 6% (n = 85,000); H69AR lung tumor viability, ATP luminescence, 72 h; active compounds read low; viability, % at 10 µM;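 active means viability at or below 40%; inactive means viability above 40%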;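 further: multidrug resistant small cell line overexpressing MRP-1 efflux transporter; 100% = mean luminescence of untreated control wells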
Lung fibro prol: antiproliferative effect on LL 47 fibroblasts – human, LL 47 cells, CellTiter-Glo luminescence, primary screen. LL 47 human lung fibroblast viability, ATP luminescence; active compounds read low. viability, % at 10 µM. actives 1.1% (n = 85,000). AID 719, 2007;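 active means viability at or below 50% in the single dose screen; inactive means viability above 50%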;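 further: compound exposure lasted 72 h before the ATP readout; 100% = median luminescence of untreated cell-only wells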
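test system = LL 47 human lung fibroblasts | amount = 1,150 fibroblasts seeded per well | medium = 15% FBS in IMEM | times = overnight cell rest, 72 h compound treatment at 37 °C | measured by = CellTiter-Glo luminescence measuring cellular ATP | read-out = viability percentage against median untreated-cell control | benchmarks = cell-only wells, no compound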
PTEN del growth: growth suppression of PTEN-null HCT116, primary screen, cell-based, CellTiter-Glo; HCT116 PTEN-null viability, 60 h; active compounds read low; viability, % at 10 µM; actives 1.2% (n = 140,000); AID 827, 2007;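 active means viability at or below a set limit, 4 SD under the median of all tested compounds, cut at about 3.7% in these data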;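 further: PTEN knockout HCT116 line with beta catenin targeted HCT116 as companion control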
HCT116 bCat-KO: primary screen for growth suppressors in beta-catenin knockout HCT116 cells (colon tumor, human); HCT116 beta-catenin knockout viability, CellTiter-Glo, 60 h; active compounds read low; actives 1.5% (n = 140,000); viability, % at 10 µM; AID 818, 2007;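 active means viability at or under a set limit, the compound median less 4 SD, cut at about 6% in these data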;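 further: 0% = Hyamine 1622 control at 20 µM and 100% = untreated cell control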
* hit, by the source's call; · = no result given. This excerpt belongs to a sample that is enriched for hits.

SMILES	HUVEC prolif 384	H69AR inhibit	Lung fibro prol	PTEN del growth	HCT116 bCat-KO
N#Cc1c(C(F)(F)F)cc(-c2ccccc2)nc1SCc1nc(N)nc(N2CCOCC2)n1	63	21*	75	48	61
Cc1nc2sc3c(c2c2nnc(SCC(=O)NCc4ccco4)n12)CCCC3	·	·	·	80	91
CC(C)CC(NC(=O)C(NC(=O)C(Cc1ccc(OCc2ccccc2)cc1)NC(=O)OC(C)(C)C)C(C)C)C(N)=O (stereo unspecified)	·	·	·	12	5.5*
Cc1ccc(N(Cc2ccc(C(=O)NC3CCCCC3)cc2)S(C)(=O)=O)cc1C	62	19*	91	77	71
CCCCCCC(=O)N1CCN(c2cc3c(cc2F)c(=O)c(C(=O)O)cn3CC)CC1	92	27*	87	·	·
COc1ccc(NS(=O)(=O)c2cc(NC(=O)c3ccco3)ccc2N2CCCCC2)cc1	·	·	·	32	35
CCc1nnc2n1N=C(c1ccc(OC)cc1)CS2	73	19*	86	68	66
Cc1cc(C)c(O)c(-c2cc(C(=O)Nc3ccc(S(=O)(=O)N4CCOCC4)cc3)[nH]n2)c1	36	9.2*	41*	1.2*	2.3*
Cc1ccc2nc(-c3ccc(O)cc3)c(Nc3ccc4c(c3)OCCO4)n2c1	80	64	96	73	73
Cc1c(CCOC(=O)C23CC4CC(CC(C4)C2)C3)sc[n+]1Cc1ccccc1	·	·	·	78	76
COc1ccc2c(c1)-c1nc(/N=C/c3ccc(O)c(OC)c3)sc1CC2	·	·	·	97	94
Fc1ccccc1N1CC(c2ccccc2)C(c2cccs2)=N1 (stereo unspecified)	125	88	92	72	82
Cc1[nH]c2ccccc2c1C(=O)/C=C/c1ccccc1Cl	·	·	·	65	60
N#CC1=C(N)C(C#N)(C#N)C(c2cccnc2)C2CCCC=C12 (stereo unspecified)	72	97	85	92	96
O=c1c2ccccc2nc(/C=C/c2ccc([N+](=O)[O-])cc2)n1CCCO	·	·	·	56	55
N#Cc1c(N)c(C#N)c(-c2ccc(O)cc2)c2c1CCCC2	78	78	98	74	82
CCNc1nc(NCC)n2c(SC(C(=O)Nc3cc(Cl)cc(Cl)c3)c3ccccc3)nnc2n1 (stereo unspecified)	·	·	·	1.2*	1.2*
COC(=O)c1ccccc1NC(=O)CSc1nc(-c2ccco2)cc(C(F)(F)F)n1	61	24*	62	13	17
CCc1cccc(CC)c1N1C(=O)c2cc(N3CCOCC3)c([N+](=O)[O-])cc2C1=O	·	·	·	82	95
O=C(NNC1=C(C(=O)C(F)(F)F)CCC1)c1cccc(O)c1	86	77	81	57	56
CSc1nc(N2CCN(CCO)CC2)c2sc3nc(-c4ccco4)c4c(c3c2n1)CCC4	77	0.8*	98	·	·
CN(c1ccccc1C(=O)O)S(C)(=O)=O	101	93	101	109	101
COCCCNC(=O)C1CCCN(S(C)(=O)=O)C1 (stereo unspecified)	·	·	·	89	95
NS(=O)(=O)c1ccc(CCNC(=O)NC2(C(F)(F)F)Oc3ccccc3O2)cc1	71	20*	81	68	54
COc1ccc(-c2noc(CSc3nc4ccccc4c(=O)n3-c3ccc(C)cc3)n2)cc1	·	·	·	81	77
SMILES	HUVEC prolif 384	H69AR inhibit	Lung fibro prol	PTEN del growth	HCT116 bCat-KO
O=C1CN(C(=O)CSc2nc(-c3ccc(Cl)cc3)cs2)c2ccccc2N1	·	·	·	61	49
Cc1cc(/N=C/C=C2\N(C)c3ccccc3C2(C)C)n(CCC#N)n1	84	20*	92	66	61
CN(C)c1ccc(/C=[N+](\[O-])C(C)(C)/C=N/O)cc1	97	30*	·	95	89
CCC(C)NC(=O)c1c(N)n(/N=C/c2cccnc2)c2nc3ccccc3nc12 (stereo unspecified)	3.4*	90	89	27	34
CCOC(=O)c1cnc(SCc2nc(N)nc(Nc3ccccc3)n2)nc1N	106	32*	97	37	46
Oc1ccc(/C=N/Nc2cccc3cccnc23)c(O)c1	·	·	·	82	75
CC(=O)Nc1nnc(-c2ccc3c(c2)CCCC3)o1	100	76	95	110	87
COc1ccc(CCNC(=O)COc2ccc(S(=O)(=O)NC(C)C)cc2Cl)cc1OC	·	·	·	98	99
COC(=O)C(C(=O)Nc1ccc(OC)cc1)C1CCCCCC1 (stereo unspecified)	75	21*	83	49	43
COC(=O)[C@H](Cc1ccccc1)NC(=O)NCCC1=CCCCC1	104	70	97	99	87
CCOC(=O)N1CCC(NC(=O)c2cc(C)c3c(C)nn(-c4ccccc4)c3n2)CC1	85	22*	95	104	100
COC(=O)c1cc(NC(=O)c2ccc(Cn3cc(Cl)cn3)o2)cc(C(=O)OC)c1	32	2.7*	6.8*	85	71
CCOc1ccc2nc(Nc3nc(CSc4nnnn4-c4ccccc4)cc(=O)[nH]3)nc(C)c2c1	53	4.5*	96	63	70
Cc1ccc(-c2cc(C(F)F)n3ncc(C(=O)Nc4c(C)nn(Cc5ccccc5Cl)c4C)c3n2)cc1	·	·	·	1.4*	2.4*
COc1cc2cc(CN(C(=O)NC3CCCCC3)C3CCCC3)c(=O)[nH]c2cc1OC	89	77	94	82	83
CN1CCN(S(=O)(=O)c2ccc(NC(=O)Nc3cccc(Cl)c3)cc2)CC1	3.2*	35*	83	24	22
Cc1ccc(-n2[nH]c(C)c(/C=N/c3ccccn3)c2=O)cc1	63	80	·	58	55
COc1ccc(N2CCN(Cc3cc(=O)oc4cc(-c5ccccc5)c(O)cc34)CC2)cc1	32	3.1*	7.6*	6	14
O=C(CSc1ncc(-c2ccccc2)n1C1CCCC1)N1CCc2ccccc21	·	·	·	38	47
CSCCC(NS(=O)(=O)c1ccc(Cl)cc1)C(=O)OCC(=O)c1ccc(F)cc1 (stereo unspecified)	·	·	·	91	89
Cc1nc([N+](=O)[O-])c(Br)n1CC(=O)c1ccc(Cl)cc1	77	1.2*	77	41	47
CCC(=O)N(Cc1ccco1)C1CC(=O)N(c2ccccc2)C1=O (stereo unspecified)	·	·	·	97	97
O=C(c1ccco1)N1CCN(C(c2coc3ccc(Cl)cc3c2=O)c2nnnn2C2CCCC2)CC1 (stereo unspecified)	73	14*	86	·	·
Cc1[nH]n(-c2ccccc2)c(=O)c1C=Nc1cccc2cccnc12	·	·	·	5	3.0*
CCCn1c(N2CCN(C(=O)N3CCCCC3)CC2)nc2ccccc21	114	83	102	98	95
O=C(NCC1CCCO1)C(=O)NCC(c1ccco1)N1CCN(c2ccccc2F)CC1 (stereo unspecified)	·	·	·	84	93
COc1cc(/C=C2\C(=O)N(CCC#N)N=C2C)c(Br)cc1OC(C)C	69	16*	85	77	84
Cc1nonc1NC(=O)CSc1nc(C2CCCCC2)nc2ccccc12	94	15*	68	50	45

Assay outcomes as filed in PubChem.
